From BindingDB's records for doi:10.1128/aac.00119-07 (Emory University, 2007)

Tests used:
Reverse transcriptase [1] = molecular target: T1, Reverse transcriptase (Human immunodeficiency virus 1, UniProt Q9WKE8); test: Inhibition of HIV1 LAI reverse transcriptase wild type in presence of 5 mM ATP by heteropolymeric DNA polymerase assay
Summary of the method: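 Heteropolymeric DNA assay with 5 mM ATP added: immobilized 18-mer primer, 5′-A12-(GTCA)5 50-mer template, dATP/dGTP/dCTP/BrdUTP at 1.0 μM each, HEPES 50 mM pH 7.3, MgCl2 10 mM. RT 30–100 pM, incubated at 33°C for 180 min. NaOH strand separation, then anti-BrdU-AP detection at 405 nm. IC50 fitted from seven inhibitor concentrations; two to four runs in duplicate.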

Reverse transcriptase [2] = molecular target: T1, Reverse transcriptase; test: Inhibition of HIV1 pNL4-3 reverse transcriptase wild type pNL4-3 by heteropolymeric DNA polymerase assay
Summary of the method: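 Heteropolymeric assay without ATP: plate-bound 18-mer DNA primer (~110 nM) with 50-mer 5′-A12-(GTCA)5 template (190 nM). dATP, dGTP, dCTP and BrdUTP at 1.0 μM each, in HEPES 50 mM pH 7.3, MgCl2 10 mM. RT 30–100 pM, 33°C for 180 min, then NaOH dehybridization and anti-BrdU-AP tracer read at 405 nm. IC50 from seven triphosphate concentrations; two to four runs in duplicate.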

IC50 (Reverse transcriptase [1])	IC50 (Reverse transcriptase [2])	SMILES
0.9 µM	1.2 µM	Nc1nc2c(c(=O)[nH]1)NCN2[C@H]1C=C[C@@H](COP(=O)(O)OP(=O)(O)OP(=O)(O)O)C1 [Carbovir-Triphosphate]
1.3 µM	1.2 µM	C[C@@H](Cn1cnc2c(N)ncnc21)OCP(=O)(O)OP(=O)(O)OP(=O)(O)O [Tenofovir diphospahte]
